# The source made the active and inactive calls. No cut-off for these calls is given here.
# Tests used:
# [1] = AUC (0 to t) in ICR mouse at 5 mg/kg, iv; assay type: ADME, organism-based; parameters: dose 5 mg/kg, route intravenous; details: plasma
# Summary of the method: (§1)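 ICR mice given drug intravenously at 5 mg/kg or orally at 10 mg/kg. Parameters are taken from the plasma concentration–time profile: AUC(0–t), AUC(0–∞), MRT, Cmax and bioavailability.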
# [2] = AUC (0 to infinity) in ICR mouse at 5 mg/kg, iv; assay type: ADME, organism-based; parameters: time infinity, dose 5 mg/kg, route intravenous; details: plasma; summary of the method: as §1
# [3] = Mean residence time (0 to infinity) in ICR mouse at 5 mg/kg, iv; assay type: ADME, organism-based; parameters: dose 5 mg/kg, route intravenous; details: in vivo; summary of the method: as §1
# [4] = Tmax in ICR mouse at 5 mg/kg, iv; assay type: ADME, organism-based; parameters: dose 5 mg/kg, route intravenous; details: in vivo
# [5] = Cmax in ICR mouse at 5 mg/kg, iv; assay type: ADME, organism-based; parameters: dose 5 mg/kg, route intravenous; details: in vivo; summary of the method: as §1
# [6] = AUC (0 to t) in ICR mouse at 10 mg/kg, po; assay type: ADME, organism-based; parameters: dose 10 mg/kg, route oral; details: plasma; summary of the method: as §1
# [7] = AUC (0 to infinity) in ICR mouse at 10 mg/kg, po; assay type: ADME, organism-based; parameters: time infinity, dose 10 mg/kg, route oral; details: plasma; summary of the method: as §1
# [8] = Mean residence time (0 to infinity) in ICR mouse at 10 mg/kg, po; assay type: ADME, organism-based; parameters: dose 10 mg/kg, route oral; details: in vivo; summary of the method: as §1
# [9] = Tmax in ICR mouse at 10 mg/kg, po; assay type: ADME, organism-based; parameters: dose 10 mg/kg, route oral; details: in vivo
# [10] = Cmax in ICR mouse at 10 mg/kg, po; assay type: ADME, organism-based; parameters: dose 10 mg/kg, route oral; details: in vivo; summary of the method: as §1
# [11] = Oral bioavailability ICR mouse at 10 mg/kg; assay type: ADME, organism-based; details: in vivo; summary of the method: as §1
# Rattus norvegicus = experiment: Antiinflammatory activity in Wistar albino rat assessed as inhibition of carrageenan-induced paw edema at 30 mg/kg intragastrically administered 1 hr before carrageenan challenge measured after 1 to 24 hrs post carrageenan challenge by plethysmometer; assay type: functional, organism-based
# Summary of the method: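 Male Wistar albino rats, 140–160 g, eight per group, dosed i.g. as a suspension in 0.5% CMC; controls get 0.5% CMC only. 1 h later, 0.1 ml of 0.1% carrageenan in 0.9% NaCl is injected into the sub-plantar region of the right hind paw. Paw volume is read by plethysmometer hourly to 6 h and at 24 h. Inhibition (%) = (Vc − Vt)/Vc × 100 on mean volume increase; mean ± SEM.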
# [12] = Plasma concentration in ICR mouse at 5 mg/kg, iv after 0.083 hrs by HPLC/MS/MS analysis; assay type: ADME, organism-based; parameters: dose 5 mg/kg, route intravenous
# [13] = Plasma concentration in ICR mouse at 5 mg/kg, iv after 0.25 hrs by HPLC/MS/MS analysis; assay type: ADME, organism-based; parameters: dose 5 mg/kg, route intravenous
# [14] = Plasma concentration in ICR mouse at 5 mg/kg, iv after 0.5 hrs by HPLC/MS/MS analysis; assay type: ADME, organism-based; parameters: dose 5 mg/kg, route intravenous
# [15] = Plasma concentration in ICR mouse at 5 mg/kg, iv after 1 hr by HPLC/MS/MS analysis; assay type: ADME, organism-based; parameters: dose 5 mg/kg, route intravenous
# [16] = Plasma concentration in ICR mouse at 5 mg/kg, iv after 2 hrs by HPLC/MS/MS analysis; assay type: ADME, organism-based; parameters: dose 5 mg/kg, route intravenous
# [17] = Plasma concentration in ICR mouse at 5 mg/kg, iv after 4 hrs by HPLC/MS/MS analysis; assay type: ADME, organism-based; parameters: dose 5 mg/kg, route intravenous
# [18] = Plasma concentration in ICR mouse at 5 mg/kg, iv after 8 hrs by HPLC/MS/MS analysis; assay type: ADME, organism-based; parameters: dose 5 mg/kg, route intravenous
# [19] = Plasma concentration in ICR mouse at 10 mg/kg, po after 0.083 hrs by HPLC/MS/MS analysis; assay type: ADME, organism-based; parameters: dose 10 mg/kg, route oral
# [20] = Plasma concentration in ICR mouse at 10 mg/kg, po after 0.25 hrs by HPLC/MS/MS analysis; assay type: ADME, organism-based; parameters: dose 10 mg/kg, route oral
# [21] = Plasma concentration in ICR mouse at 10 mg/kg, po after 0.5 hrs by HPLC/MS/MS analysis; assay type: ADME, organism-based; parameters: dose 10 mg/kg, route oral
# [22] = Plasma concentration in ICR mouse at 10 mg/kg, po after 1 hr by HPLC/MS/MS analysis; assay type: ADME, organism-based; parameters: dose 10 mg/kg, route oral
# [23] = Plasma concentration in ICR mouse at 10 mg/kg, po after 2 hrs by HPLC/MS/MS analysis; assay type: ADME, organism-based; parameters: dose 10 mg/kg, route oral
# [24] = Plasma concentration in ICR mouse at 10 mg/kg, po after 4 hrs by HPLC/MS/MS analysis; assay type: ADME, organism-based; parameters: dose 10 mg/kg, route oral
# [25] = Plasma concentration in ICR mouse at 10 mg/kg, po after 6 hrs by HPLC/MS/MS analysis; assay type: ADME, organism-based; parameters: dose 10 mg/kg, route oral
# [26] = Plasma concentration in ICR mouse at 10 mg/kg, po after 8 hrs by HPLC/MS/MS analysis; assay type: ADME, organism-based; parameters: dose 10 mg/kg, route oral
# [27] = Drug level in ICR mouse brain at 5 mg/kg, iv after 0.083 hrs by HPLC/MS/MS analysis; assay type: ADME, organism-based; parameters: dose 5 mg/kg, route intravenous; details: read-out: Drug uptake
# [28] = Drug level in ICR mouse brain at 5 mg/kg, iv after 0.25 hrs by HPLC/MS/MS analysis; assay type: ADME, organism-based; parameters: dose 5 mg/kg, route intravenous; details: read-out: Drug uptake
# [29] = Drug level in ICR mouse brain at 5 mg/kg, iv after 0.5 hrs by HPLC/MS/MS analysis; assay type: ADME, organism-based; parameters: dose 5 mg/kg, route intravenous; details: read-out: Drug uptake
# [30] = Drug level in ICR mouse brain at 5 mg/kg, iv after 1 hr by HPLC/MS/MS analysis; assay type: ADME, organism-based; parameters: dose 5 mg/kg, route intravenous; details: read-out: Drug uptake
# [31] = Drug level in ICR mouse brain at 5 mg/kg, iv after 2 hrs by HPLC/MS/MS analysis; assay type: ADME, organism-based; parameters: dose 5 mg/kg, route intravenous; details: read-out: Drug uptake
# [32] = Drug level in ICR mouse brain at 10 mg/kg, po after 0.083 hrs by HPLC/MS/MS analysis; assay type: ADME, organism-based; parameters: dose 10 mg/kg, route oral; details: read-out: Drug uptake
# [33] = Drug level in ICR mouse brain at 10 mg/kg, po after 0.25 hrs by HPLC/MS/MS analysis; assay type: ADME, organism-based; parameters: dose 10 mg/kg, route oral; details: read-out: Drug uptake
# [34] = Drug level in ICR mouse brain at 10 mg/kg, po after 0.5 hrs by HPLC/MS/MS analysis; assay type: ADME, organism-based; parameters: dose 10 mg/kg, route oral; details: read-out: Drug uptake
# [35] = Drug level in ICR mouse brain at 10 mg/kg, po after 1 hr by HPLC/MS/MS analysis; assay type: ADME, organism-based; parameters: dose 10 mg/kg, route oral; details: read-out: Drug uptake
# [36] = Drug level in ICR mouse brain at 10 mg/kg, po after 2 hrs by HPLC/MS/MS analysis; assay type: ADME, organism-based; parameters: dose 10 mg/kg, route oral; details: read-out: Drug uptake
# [37] = Drug level in ICR mouse brain at 10 mg/kg, po after 4 hrs by HPLC/MS/MS analysis; assay type: ADME, organism-based; parameters: dose 10 mg/kg, route oral; details: read-out: Drug uptake
# Nucleic Acid [38] = experiment: Ratio of drug level in brain to plasma in ICR mouse at 5 mg/kg, iv after 0.083 hrs by HPLC/MS/MS analysis; assay type: ADME, organism-based; parameters: dose 5 mg/kg, route intravenous
# Nucleic Acid [39] = experiment: Ratio of drug level in brain to plasma in ICR mouse at 5 mg/kg, iv after 0.25 hrs by HPLC/MS/MS analysis; assay type: ADME, organism-based; parameters: dose 5 mg/kg, route intravenous
# Nucleic Acid [40] = experiment: Ratio of drug level in brain to plasma in ICR mouse at 5 mg/kg, iv after 0.5 hrs by HPLC/MS/MS analysis; assay type: ADME, organism-based; parameters: dose 5 mg/kg, route intravenous
# Nucleic Acid [41] = experiment: Ratio of drug level in brain to plasma in ICR mouse at 5 mg/kg, iv after 2 hrs by HPLC/MS/MS analysis; assay type: ADME, organism-based; parameters: dose 5 mg/kg, route intravenous
# Nucleic Acid [42] = experiment: Ratio of drug level in brain to plasma in ICR mouse at 10 mg/kg, po after 0.25 hrs by HPLC/MS/MS analysis; assay type: ADME, organism-based; parameters: dose 10 mg/kg, route oral
# Nucleic Acid [43] = experiment: Ratio of drug level in brain to plasma in ICR mouse at 10 mg/kg, po after 0.5 hrs by HPLC/MS/MS analysis; assay type: ADME, organism-based; parameters: dose 10 mg/kg, route oral
# Nucleic Acid [44] = experiment: Ratio of drug level in brain to plasma in ICR mouse at 10 mg/kg, po after 1 hr by HPLC/MS/MS analysis; assay type: ADME, organism-based; parameters: dose 10 mg/kg, route oral
structure (smiles),measurement,setting,value
CC(C)Cc1ccc([C@H](C)C(=O)O)cc1 [DEXIBUPROFEN],AUC(0-t),[1],33900 ng·h/mL
same,AUC(0-inf),[2],34500 ng·h/mL
same,MRT inf,[3],1.28 h
same,Tmax,[4],4.8 min
same,Cmax,[5],34600 ng/mL
same,AUC(0-t),[6],81100 ng·h/mL
same,AUC(0-inf),[7],81600 ng·h/mL
same,MRT inf,[8],1.68 h
same,Tmax,[9],4.8 min
same,Cmax,[10],52.1 µg/mL
same,bioavailability,[11],118%
same,inhibition,Rattus norvegicus,Active
same,concentration at 0.083 h,[12],34600 ng/mL
same,concentration at 0.25 h,[13],19400 ng/mL
same,concentration at 0.5 h,[14],19800 ng/mL
same,concentration at 1 h,[15],9960 ng/mL
same,concentration at 2 h,[16],3930 ng/mL
same,concentration at 4 h,[17],927 ng/mL
same,concentration at 8 h,[18],354 ng/mL
same,concentration at 0.083 h,[19],52.1 µg/mL
same,concentration at 0.25 h,[20],33600 ng/mL
same,concentration at 0.5 h,[21],34400 ng/mL
same,concentration at 1 h,[22],24000 ng/mL
same,concentration at 2 h,[23],15800 ng/mL
same,concentration at 4 h,[24],5260 ng/mL
same,concentration at 6 h,[25],1070 ng/mL
same,concentration at 8 h,[26],336 ng/mL
same,concentration at 0.083 h,[27],1260 ng/g
same,concentration at 0.25 h,[28],598 ng/g
same,concentration at 0.5 h,[29],613 ng/g
same,concentration at 1 h,[30],251 ng/g
same,concentration at 2 h,[31],123 ng/g
same,concentration at 0.083 h,[32],1340 ng/g
same,concentration at 0.25 h,[33],999 ng/g
same,concentration at 0.5 h,[34],1130 ng/g
same,concentration at 1 h,[35],721 ng/g
same,concentration at 2 h,[36],340 ng/g
same,concentration at 4 h,[37],127 ng/g
same,BPR,Nucleic Acid [38],0.037 mL/g
same,BPR,Nucleic Acid [39],0.032 mL/g
same,BPR,Nucleic Acid [40],0.032 mL/g
same,BPR,Nucleic Acid [41],0.031 mL/g
same,BPR,Nucleic Acid [42],0.029 mL/g
same,BPR,Nucleic Acid [43],0.033 mL/g
same,BPR,Nucleic Acid [44],0.031 mL/g
